Calls of active or inactive are those of the source. No cut-off for these calls is given here.

Series [1] deals with PC-12. The experiment in a line: Inhibition of manganese ion-induced apoptosis in PC12 cells assessesed as suppression of DNA fragmentation upto 20 uM. The format is functional, cell-based. The method in brief:
(§1)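 PC12 cells (2·10⁷) preincubated with test agent at 10 and 20 μM for 30 min at 37 °C in DMEM plus 5% FBS. MnCl₂ then added to 0.25 mM and incubation continued 20 h at 37 °C. Soluble DNA extracted, run on agarose gels, laddering visualized on UV transilluminator.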

Series [2] has as its system PC-12. The experiment in a line: Toxicity in PC12 cells assessed by measuring DNA fragmentation upto 20 uM. The format is cell-based, Homo sapiens. In outline:
(§2)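 PC12 cells (2·10⁷) exposed to agent at 10 and 20 μM in DMEM with 5% FBS at 37 °C, 30 min preincubation, then 20 h further incubation with no MnCl₂ added. Apoptosis judged by DNA laddering: soluble DNA extracted, agarose gel electrophoresis, UV transilluminator visualization.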

Series [3] concerns PC-12. The experiment in a line: Inhibition of manganese ion-induced apoptosis in PC12 cells assessesed as suppression of DNA fragmentation at 10 uM. The format is functional. The following applies: Rattus norvegicus. The method in brief:
as §1

Series [4] deals with PC-12. Nature of the series: Toxicity in PC12 cells assessed by measuring DNA fragmentation at 10 uM. The following applies: pc-12, 10 µM. The format is cell-based, Homo sapiens. In outline: as §2

Consider `COC(=O)CCCCC/C=C1\CC=CC1=O`, for which the result in the series on PC-12 [1] was inactive. In addition, the Activity entry in the series with PC-12 [2] is recorded as “Non-toxic”.

Turning to `COC(=O)CCCCC/C=C1/C(=O)CC[C@H]1CCCCCCc1ccc(C)cc1`, the result with PC-12 [1] was inactive. Further, the Activity entry in the series with PC-12 [2] is listed as “Non-toxic”.

For the compound `COC(=O)CCCCCC[C@@H]1C(=O)C=C[C@H]1CCCCCCc1ccc(C)cc1`, the outcome in the series with PC-12 [1] was inactive. Moreover, the Activity entry in the series on PC-12 [2] is “Non-toxic”.

As usually defined, the inhibition is the drop in the measured response relative to a control, in per cent. A high value points to a response far below the control. In turn, `COC(=O)CCCCC/C=C1/C(=O)C=C[C@H]1CCCCCCc1ccc(C)cc1` returned an inhibition at 10 µM in the series with PC-12 [3] of 50%. In the series with PC-12 [4], the Activity entry is on record as “Toxic”.

On to `CCCCC/C=C/C=C1/C(=O)C=CC1C/C=C\CCCC(=O)O` (stereo unspecified), for which the result in the series on PC-12 [1] was inactive. Besides, the Activity entry in the series on PC-12 [4] was “Toxic”.

On to `CCCCC[C@H](O)/C=C/[C@H]1C=CC(=O)/C1=C/CCCCCC(=O)OC`, for which the outcome in the series on PC-12 [1] was inactive. In addition, in the series on PC-12 [4], the Activity entry is “Toxic”.

On to `COC(=O)CCCCCC[C@@H]1C=CC(=O)/C1=C/CCCCOc1ccc(Br)cc1`, for which the result in the series on PC-12 [1] was inactive. Also, the Activity result in the series on PC-12 [4] is “Toxic”.

In the series on PC-12 [3], `CCCCCCC/C=C1/C(=O)C=C[C@@H]1CCCCCCC(=O)OC` returned an inhibition at 10 µM of 50%. Moreover, the Activity entry in the series with PC-12 [2] was “Non-toxic”.

In turn, `COC(=O)CCCCCC[C@H]1C=CC(=O)/C1=C/CCCCCc1ccc(C)cc1` displayed an inhibition at 10 µM with PC-12 [3] of 50%. In the series with PC-12 [2], the Activity result is on record as “Non-toxic”.

Turning to `CCCCCCCC[C@@H]1C=CC(=O)/C1=C/CCCCCC(=O)OC`, the inhibition at 10 µM with PC-12 [3] stood at 50%.

In turn, `COC(=O)CCCCCC[C@H]1C=CC(=O)/C1=C/CCCCOc1ccc(Br)cc1` showed an inhibition at 10 µM in the series with PC-12 [3] of less than 50%. Further, the Activity entry in the series on PC-12 [2] is on record as “Non-toxic”.

The record behind these values is ChEMBL document CHEMBL1139789, “Synthesis of neuroprotective cyclopentenone prostaglandin analogs: suppression of manganese-induced apoptosis of PC12 cells” (Bioorg Med Chem Lett, 2007).
